pIC50: −log10 of the molar value. Where a name gives a salt, the structure may show the parent alone.
How the values were obtained:
H1299 lung cancer cells [1] = assay: SRB proliferation assay; assay type: cell-based; conditions: Homo sapiens, NCI-H1299, 72 h, read-out: SRB IC50
Method in brief: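 H1299 cells (RPMI/10% FBS) seeded the day before, then given serial half dilutions from 20 μM down to 0.078 μM for 72 h. Fixed in cold 10% TCA for 1 h and stained 15 min with 0.4% SRB. Washed with water and 1% acetic acid, dye dissolved in 10 mM Tris pH 10.5, OD read at 560 nm. Normalized to DMSO; IC₅₀ with 95% CI by nonlinear regression. Three biological × three technical replicates.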

H1299 lung cancer cells [2] = assay: WST-8 proliferation assay; assay type: cell-based; conditions: Homo sapiens, NCI-H1299, 72 h, read-out: WST IC50
Method in brief: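 H1299 cells (RPMI/10% FBS) seeded the day before, then given serial half dilutions from 20 μM down to 0.078 μM for 72 h. WST-8 reagent added to the medium at 1:10, 2 h at 37°C, OD read at 450 nm; both adherent and non-adherent cells counted. Normalized to DMSO; IC₅₀ with 95% CI by nonlinear regression. Three biological × three technical replicates.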

[3] = Caco-2 permeability assay; assay type: in vitro ADME; conditions: human
Method in brief: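 Caco-2 monolayers grown to confluence on transwells, with integrity checked by TEER. Test compound (5 μM) added to the apical or the basolateral side to give transport direction. After 2 h, donor and receiver samples quantified by LC-MS/MS. Lucifer Yellow used to check leakage. Propranolol (high absorption) and digoxin (high efflux) served as controls.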

[4] = In vivo pharmacokinetics, single IP dose; parameters: species or system BALB/c mice
Method in brief: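 Female BALB/c mice (8–14 weeks) given 5 mg/kg by single IP injection in 1% DMSO/99% water. Plasma sampled at 0.25, 0.5, 1, 2, 4, 6, 8 and 24 h. Compound quantified by LC-MS/MS with calibration standards and QC samples. Terminal elimination half-life and maximum concentration derived; n = 3 mice per treatment.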

H1299 cells [5] = assay: TMRM flow cytometry with oligomycin; assay type: cell-based, human; conditions: H1299, 1 μM, 48 h, + 1 μM oligomycin, mean of three replicates
Method in brief: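 H1299 cells (1.75 × 10⁵ per 10 cm plate) exposed 48 h to 1 μM or to DMSO. Attached and floating cells pooled and stained with 2 nM TMRM in phenol-red-free RPMI with 2% dialyzed FBS for 30 min at 37°C. Oligomycin (1 μM) added during the TMRM incubation, then flow cytometry. Three biological replicates.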

H1299 cells [6] = assay: 3D spheroid invasion assay; assay type: cell-based, human; conditions: H1299 spheroids in basement membrane matrix, 2 μM, 48 h
Method in brief: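 H1299 spheroids formed over 3 days from 3 × 10³ cells/well in low-attachment wells. Embedded in Matrigel containing 0.5, 1 or 2 μM compound, with compound also in the medium, and incubated 48 h. Imaged at Day 0 and Day 2 with a 4× objective; perimeter outlined. Invasion area = Day 2 area minus Day 0 area. At least four spheroids per treatment in each of three biological replicates.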

H1299 cells [7] = assay: Extracellular lactate assay; assay type: cell-based, human; conditions: H1299, 1 and 2 μM, 48 h
Method in brief: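 H1299 seeded at 3.75 × 10⁴ or 7.5 × 10⁴ cells/well, then treated 48 h with 1 or 2 μM or with DMSO. Medium passed through a 3K cutoff filter at 14,000 × g, 15 min, 4°C. Lactate measured with a WST-based kit on medium diluted 1:20, in triplicate, against a standard curve. Values normalized to cell count and DMSO; three biological replicates.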

H1299 cells [8] = assay: Mitochondrial structure by electron microscopy; assay type: cell-based, human; conditions: H1299, 48 h, 1 or 2 μM
Method in brief: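 H1299 cells (1.75 × 10⁵ per 10 cm plate) exposed 48 h to 1 or 2 μM or to DMSO, then scraped and pelleted. Pellets fixed 4 h at room temperature in 2.0% paraformaldehyde/2.5% glutaraldehyde in 0.1 M cacodylate, pH 7.2. Post-fixed in 1.0% osmium tetroxide for 1 h; en bloc 2% aqueous uranyl acetate, 20 min, 60°C. Three biological replicates.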

[9] = female, BALB/c, mouse, plasma, ip, 5 mg/kg

## CCCCC(CC)CNC(=N)NC(=N)NCCCCCCNC(=N)NC(=N)NCC(CC)CCCC (stereo not shown) [Alexidine, Alexidine dihydrochloride]
H1299 lung cancer cells [1]
  pIC50: 6.00
H1299 lung cancer cells [2]
  pIC50: 5.60
[3]
  efflux ratio at 2 h, 5 μM: > 5.37
[4]; [9]
  Cmax: 268 ng/mL
  half-life: 9.5 h
[4]; mice, IP
  tolerability in mice: tolerated in mice
H1299 cells [5]
  percentage of cells unable to hyperpolarize with oligomycin (TMRM-low population): 18.1%
H1299 cells [6]
  invasive area, % of the control: 36.8%
H1299 cells [7]
  effect on extracellular lactate: increased lactate concentration
H1299 cells [8]
  effect on mitochondrial structure: disrupted mitochondrial structure

Source: publication PMC11022046 (iScience, 2024)
